In ChEMBL document CHEMBL2146441, “2,6-Disubstituted imidazo[2,1-b][1,3,4]thiadiazoles: search for anticancer agents” (2012):

Columns and labels:
Assay type in all cases: functional
NCI-H226 = test: Cytotoxicity against human NCI-H226 cells assessed as cell growth at 10^-5 M after 48 hrs by SRB assay; settings: NCI-H226, 48 h, read-out: Activity
HCC 2998 = test: Cytotoxicity against human HCC2998 cells assessed as cell growth at 10^-5 M after 48 hrs by SRB assay; settings: HCC 2998, 48 h, read-out: Activity
How it was run: (§1)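 NCI-60 five-dose screen. Cells were grown in RPMI 1640 with 5% FBS and seeded at 5000–40,000 cells/well according to doubling time. They were pre-incubated 24 h at 37 °C in 5% CO₂, and time-zero (Tz) plates were TCA-fixed at drug addition. Five 10-fold dilutions of DMSO stock were applied for 48 h. Read-out was SRB staining, 515 nm absorbance, with percent growth calculated versus Tz and untreated control.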

OVCAR-4 = test: Cytotoxicity against human OVCAR4 cells assessed as cell growth at 10^-5 M after 48 hrs by SRB assay; settings: OVCAR-4, 48 h, read-out: Activity
786-0 = test: Cytotoxicity against human 786-0 cells assessed as cell growth at 10^-5 M after 48 hrs by SRB assay; settings: 786-0, 48 h, read-out: Activity
How it was run: (§2)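 NCI-60 screen: lines kept in RPMI 1640 with 5% FBS, seeded at 5000–40,000 cells/well by doubling time, preincubated 24 h at 37 °C in 5% CO2. Time-zero plates TCA-fixed at drug addition. DMSO stocks diluted in medium, 48 h exposure. Fixation in cold TCA (final 10% adherent, 16% suspension), 0.4% SRB stain, solubilised in 10 mM Tris base, A515. Percent growth computed against control and time-zero.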

[1] = Cytotoxicity against human […] cells assessed as cell growth at 10^-7 M after 48 hrs by SRB assay; settings: 48 h, read-out: Activity
SNB-75 = test: Cytotoxicity against human SNB75 cells assessed as cell growth at 10^-7 M after 48 hrs by SRB assay; settings: SNB-75, 48 h, read-out: Activity
U-251 [2] = test: Cytotoxicity against human U251 cells assessed as cell growth at 10^-7 M after 48 hrs by SRB assay; settings: U-251, 48 h, read-out: Activity
MDA-MB-435 = test: Cytotoxicity against human MDA-MB-435 cells assessed as cell growth at 10^-7 M after 48 hrs by SRB assay; settings: MDA-MB-435, 48 h, read-out: Activity
UACC-257 = test: Cytotoxicity against human UACC257 cells assessed as cell growth at 10^-7 M after 48 hrs by SRB assay; settings: UACC-257, 48 h, read-out: Activity
KM12 = test: Cytotoxicity against human KM12 cells assessed as cell growth at 10^-4 M after 48 hrs by SRB assay; settings: KM12, 48 h, read-out: Activity
SF-268 = test: Cytotoxicity against human SF268 cells assessed as cell growth at 10^-4 M after 48 hrs by SRB assay; settings: SF-268, 48 h, read-out: Activity
U-251 [3] = test: Cytotoxicity against human U251 cells assessed as cell growth at 10^-4 M after 48 hrs by SRB assay; settings: U-251, 48 h, read-out: Activity
PC-3 = test: Cytotoxicity against human PC3 cells assessed as cell growth at 10^-7 M after 48 hrs by SRB assay; settings: PC-3, 48 h, read-out: Activity
DU-145 = test: Cytotoxicity against human DU145 cells assessed as cell growth at 10^-7 M after 48 hrs by SRB assay; settings: DU-145, 48 h, read-out: Activity; how it was run: as §2
BT-549 = test: Cytotoxicity against human BT549 cells assessed as cell growth at 10^-7 M after 48 hrs by SRB assay; settings: BT-549, 48 h, read-out: Activity; how it was run: as §2
A549 = test: Cytotoxicity against human A549 cells assessed as cell growth at 10^-8 M after 48 hrs by SRB assay; settings: A549, 48 h, read-out: Activity; how it was run: as §2
M14 = test: Cytotoxicity against human M14 cells assessed as cell growth at 10^-8 M after 48 hrs by SRB assay; settings: M14, 48 h, read-out: Activity
SK-MEL-28 [4] = test: Cytotoxicity against human SK-MEL-28 cells assessed as cell growth at 10^-8 M after 48 hrs by SRB assay; settings: SK-MEL-28, 48 h, read-out: Activity
OVCAR-3 = test: Cytotoxicity against human OVCAR3 cells assessed as cell growth at 10^-8 M after 48 hrs by SRB assay; settings: OVCAR-3, 48 h, read-out: Activity
CAKI-1 [5] = test: Cytotoxicity against human Caki1 cells assessed as cell growth at 10^-8 M after 48 hrs by SRB assay; settings: CAKI-1, 48 h, read-out: Activity; how it was run: as §2
SN12C = test: Cytotoxicity against human SN12C cells assessed as cell growth at 10^-8 M after 48 hrs by SRB assay; settings: read-out: Activity
[6] = Cytotoxicity against human Hs 578T cells assessed as cell growth at 10^-8 M after 48 hrs by SRB assay; settings: read-out: Activity; how it was run: as §1
[7] = Cytotoxicity against human […] cells assessed as cell growth at 10^-6 M after 48 hrs by SRB assay; settings: 48 h, read-out: Activity
SK-MEL-28 [8] = test: Cytotoxicity against human SK-MEL-28 cells assessed as cell growth at 10^-6 M after 48 hrs by SRB assay; settings: SK-MEL-28, 48 h, read-out: Activity
CAKI-1 [9] = test: Cytotoxicity against human Caki1 cells assessed as cell growth at 10^-6 M after 48 hrs by SRB assay; settings: CAKI-1, 48 h, read-out: Activity; how it was run: as §2
UO-31 = test: Cytotoxicity against human UO31 cells assessed as cell growth at 10^-6 M after 48 hrs by SRB assay; settings: UO-31, 48 h, read-out: Activity
CCRF-CEM = test: Growth inhibition of human CCRF-CEM cells after 48 hrs by SRB assay; settings: for CC50: read-out: LC50 (the source's name)
How it was run: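 Same 48 h NCI-60 five-dose SRB protocol. Adherent lines were fixed with cold TCA at 10% final; suspension lines such as CCRF-CEM were fixed with 16% final TCA. Stain was 0.4% SRB in 1% acetic acid for 10 min, solubilized in 10 mM Tris base and read at 515 nm. GI50 came from log concentration–growth curves, solving [(Ti−Tz)/(C−Tz)]×100 = 50.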

HOP-62 = test: Growth inhibition of human HOP62 cells after 48 hrs by SRB assay; settings: HOP-62, 48 h
How it was run: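 Adherent NCI-60 lines grown in RPMI 1640 with 5% FBS, seeded at 5000–40,000 cells/well, and preincubated 24 h at 37 °C, 5% CO2. Compound, stocked in DMSO, given either once at 10^-5 M or at five 10-fold dilutions for 48 h. Cells fixed with cold TCA (final 10%), stained with 0.4% SRB, and read at 515 nm. GI50 taken as 50% reduction in net protein increase versus time-zero and control plates.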

HL-60 = test: Cytotoxicity against human HL60 cells assessed as cell growth at 10^-5 M after 48 hrs by SRB assay; settings: HL-60, 48 h, read-out: Activity; how it was run: as §1

Row | SMILES | growth at 10 µM (NCI-H226) [%] | growth at 10 µM (HCC 2998) [%] | growth at 10 µM (OVCAR-4) [%] | growth at 10 µM (786-0) [%] | growth at 0.1 µM [1] [%] | growth at 0.1 µM (SNB-75) [%] | growth at 0.1 µM (U-251 [2]) [%] | growth at 0.1 µM (MDA-MB-435) [%] | growth at 0.1 µM (UACC-257) [%] | growth at 100 µM (KM12) [%] | growth at 100 µM (SF-268) [%] | growth at 100 µM (U-251 [3]) [%] | growth at 0.1 µM (PC-3) [%] | growth at 0.1 µM (DU-145) [%] | growth at 0.1 µM (BT-549) [%] | growth at 0.01 µM (A549) [%] | growth at 0.01 µM (M14) [%] | growth at 0.01 µM (SK-MEL-28 [4]) [%] | growth at 0.01 µM (OVCAR-3) [%] | growth at 0.01 µM (CAKI-1 [5]) [%] | also measured
1 | COc1ccc(-c2nn3cc(-c4ccc(O)cc4O)nc3s2)cc1 | -11 | 34 | -60 | -78 | 95 | 68 | 92 | 91 | 92 | 2 | -8 | -46 | 91 | 96 | 94 | 96 | 96 | 95 | 102 | 95 | growth at 0.01 µM (SN12C): 99%; growth at 0.01 µM [6]: 95%; growth at 1 µM [7]: 69%; growth at 1 µM (SK-MEL-28 [8]): 73%; growth at 1 µM (CAKI-1 [9]): 69%; growth at 1 µM (UO-31): 68%; GI50 (CCRF-CEM): 5.08 µM; TGI (CCRF-CEM): > 100 µM; CC50 (CCRF-CEM): > 100 µM; GI50 (HOP-62): 1.88 µM; LC50 (concentration killing 50% of cells) (HOP-62): > 100 µM; TGI (HOP-62): 5.17 µM; growth at 10 µM (HL-60): 33%
2 | COc1ccc(-c2nn3cc(-c4cccc(N)c4)nc3s2)cc1 | 16 | 51 | 7 | 23 | 83 | 74 | 106 | 88 | 109 | -48 | -34 | -17 | 81 | 103 | 98 | 106 | 101 | 95 | 102 | 86 | growth at 0.01 µM (SN12C): 91%; growth at 0.01 µM [6]: 90%; growth at 1 µM [7]: 55%; growth at 1 µM (SK-MEL-28 [8]): 80%; growth at 1 µM (CAKI-1 [9]): 46%; growth at 1 µM (UO-31): 60%; GI50 (CCRF-CEM): 1.77 µM; TGI (CCRF-CEM): > 100 µM; CC50 (CCRF-CEM): > 100 µM; GI50 (HOP-62): 3.12 µM; LC50 (concentration killing 50% of cells) (HOP-62): 87.6 µM; TGI (HOP-62): 16.6 µM; growth at 10 µM (HL-60): 19%
